# Experimental data gathered from unrelated publications.
Structure (SMILES),organism,test,test system,conditions,quantity,value
O=C(O)c1cn(C2CC2)c2cc(N3CCNCC3)c(F)cc2c1=O,Klebsiella pneumoniae,"microbial growth, broth dilution",ATCC700603,,IC50,0.25 mg/L
CC(C)(NC(=O)c1cc2c(Cl)cc(Cl)cc2[nH]1)c1cn(Cc2cccc(Cl)c2)nn1,Cryptosporidium parvum,"parasite growth, imaging",HCT-8,"11 µM, 72 h, intracellular",inhibition,> 60%
O=S(=O)(Oc1cccc2cccnc12)c1ccccc1,Klebsiella pneumoniae,"microbial growth, broth dilution",ATCC700603,,IC50,340 mg/L
Cc1ccc2cc[nH]c2c1,Cryptosporidium parvum,parasite growth,HCT-8,"24 h, intracellular",EC50,310 µM
CC(C)(NC(=O)c1cc2c(Cl)cc(Cl)cc2[nH]1)c1cn(Cc2ccccc2)nn1,Cryptosporidium parvum,"parasite growth, imaging",HCT-8,"11 µM, 72 h, intracellular",inhibition,> 60%
O=C1NC(=S)S/C1=C\c1c2ccccc2c(-c2ccc(N(c3ccccc3)c3ccccc3)cc2)c2ccccc12,Streptococcus pneumoniae,"microbial killing, broth dilution",ATCC49619,,MBC,> 1000 mg/L
Clc1ccc(-n2cc(COc3cccc4cccnc34)nn2)cc1,Klebsiella pneumoniae,"microbial growth, broth dilution",ATCC700603,,IC50,554 mg/L
O=C(O)CN1C(=O)/C(=C/c2c3ccccc3c(-c3ccc(N(c4ccccc4)c4ccccc4)cc3)c3ccccc23)SC1=S,Streptococcus pneumoniae,"microbial growth, broth dilution",ATCC49619,,MIC,> 1000 mg/L
CC(C)(NC(=O)c1cc2c(Cl)cc(Cl)cc2[nH]1)c1cn(Cc2ccc(Cl)c(Cl)c2)nn1,Cryptosporidium parvum,"parasite growth, imaging",HCT-8,"11 µM, 72 h, intracellular",inhibition,> 60%
O=C(O)CN1C(=O)/C(=C/c2ccc(-c3ccc(N(c4ccccc4)c4ccccc4)cc3)cc2)NC1=S,Streptococcus pneumoniae,"microbial killing, broth dilution",ATCC49619,,MBC,125 mg/L
O=S(=O)(Oc1cccc2cccnc12)c1cccs1,Klebsiella pneumoniae,"microbial growth, broth dilution",ATCC700603,,IC50,443 mg/L
CNCC(=O)O,Cryptosporidium parvum,"parasite growth, imaging",HCT-8,"1 mM, 24 h, intracellular",activity vs control,98%
CCOC(=O)c1c(N)csc1-c1cn(-c2ccccc2)nc1-c1ccc(C)cc1,Klebsiella pneumoniae,"microbial killing, broth dilution",,,MBC,0.25 mg/L
NS(=O)(=O)c1ccc(-n2cc(COc3cccc4cccnc34)nn2)cc1,Klebsiella pneumoniae,"microbial growth, broth dilution",ATCC700603,,IC50,866 mg/L
O=C1NC(=S)N/C1=C\c1ccc(-c2ccc(N(c3ccccc3)c3ccccc3)cc2)cc1,Streptococcus pneumoniae,"microbial killing, broth dilution",ATCC49619,,MBC,> 1000 mg/L
Cc1c(NC(=O)CC2=NC(=O)CS2)c(=O)n(-c2ccccc2)n1C,Klebsiella pneumoniae,"microbial killing, broth dilution",,,MBC,0.5 mg/L
O=C(O)CCc1ccc(O)cc1,Cryptosporidium parvum,"parasite growth, imaging",HCT-8,"1 mM, 24 h, intracellular",activity vs control,90.5%
Cc1ccc(C(C)C)cc1OS(=O)(=O)c1ccccc1,Klebsiella pneumoniae,"microbial growth, broth dilution",ATCC700603,,IC50,117 mg/L
NCCCCC(=O)O,Cryptosporidium parvum,"parasite growth, imaging",HCT-8,"1 mM, 24 h, intracellular",activity vs control,102%
Cc1c(NN=C2SC(CC#N)=NC2=O)c(=O)n(-c2ccccc2)n1C,Klebsiella pneumoniae,"microbial growth, well diffusion",,100000 µg/mL,inhibition zone,15 mm
O=C(O)CN1C(=O)/C(=C/c2ccc(-c3ccc(N(c4ccccc4)c4ccccc4)cc3)c3ccccc23)NC1=S,Streptococcus pneumoniae,"microbial growth, broth dilution",ATCC49619,,MIC,> 1000 mg/L
Nc1ncnc2c1ncn2[C@H]1C[C@H](O)[C@@H](COP(=O)(O)O)O1,Cryptosporidium parvum,"parasite growth, imaging",HCT-8,"1 mM, 24 h, intracellular",activity vs control,96.7%
O=C1NC(=S)N/C1=C\c1ccc(-c2ccc(N(c3ccccc3)c3ccccc3)cc2)c2ccccc12,Streptococcus pneumoniae,"microbial growth, broth dilution",ATCC49619,,MIC,> 1000 mg/L
O=c1[nH]cnc2nc[nH]c12,Cryptosporidium parvum,"parasite growth, imaging",HCT-8,"1 mM, 24 h, intracellular",activity vs control,106%
Fc1ccc(-n2cc(COc3cccc4cccnc34)nn2)cc1,Klebsiella pneumoniae,"microbial growth, broth dilution",ATCC700603,,IC50,1230 mg/L
O=C(O)CN1C(=O)/C(=C/c2ccc(-c3ccc(N(c4ccccc4)c4ccccc4)cc3)c3ccccc23)SC1=S,Streptococcus pneumoniae,"microbial killing, broth dilution",ATCC49619,,MBC,> 1000 mg/L
Cc1ccc(C(C)C)cc1OCc1cn(-c2ccc(S(N)(=O)=O)cc2)nn1,Klebsiella pneumoniae,"microbial growth, broth dilution",ATCC700603,,IC50,602 mg/L
N#CC(=Cc1ccc(Cl)cc1)C1=NC(=O)C(=Cc2cn(-c3ccccc3)nc2-c2ccccc2)S1,Klebsiella pneumoniae,"microbial growth, well diffusion",,100000 µg/mL,inhibition zone,21 mm
Oc1ccc2cc[nH]c2c1,Cryptosporidium parvum,parasite growth,HCT-8,"24 h, intracellular",EC50,722 µM
N#CC(=Cc1cn(-c2ccccc2)nc1-c1ccccc1)C1=NC(=O)CS1,Klebsiella pneumoniae,"microbial killing, broth dilution",,,MBC,0.25 mg/L
O=C(O)c1cccnc1,Cryptosporidium parvum,"parasite growth, imaging",HCT-8,"1 mM, 24 h, intracellular",activity vs control,90.3%
O=C1NC(=S)N/C1=C\c1c2ccccc2c(-c2ccc(N(c3ccccc3)c3ccccc3)cc2)c2ccccc12,Streptococcus pneumoniae,"microbial killing, broth dilution",ATCC49619,,MBC,> 1000 mg/L
